Activity calls are given as the source filed them. The rule behind the calls is not given here.
Experiments:
RAW264.7 [1] = assay: Cytotoxicity against mouse RAW264.7 cells assessed as reduction in cell viability after 24 hrs by MTT assay; assay type: functional, cell-based; details: RAW264.7, 24 h
How it was run: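 RAW 264.7 mouse macrophage line kept in RPMI 1640 with 10% FBS, L-glutamine and antibiotics. Treated with 1–100 μM for 24 h, then MTT at 37 °C for 4 h. Formazan taken up in DMSO and read at 540 nm. Triplicate, at least three independent experiments. IC50 is the concentration giving 50% loss of viability relative to untreated cells.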

HeLa = assay: Cytotoxicity against human HeLa cells assessed as reduction in cell viability after 24 hrs by MTT assay; assay type: functional, cell-based
How it was run: (§1)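 Cancer cells kept in DMEM with 10% FBS, L-glutamine and antibiotics. Exposed to 1–100 μM for 24 h, then MTT at 37 °C for 4 h. Formazan dissolved in DMSO and read at 540 nm. Triplicate wells, at least three independent experiments. Viability reduction expressed against untreated cultures. IC50 is the concentration giving 50% loss of viability.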

HepG2 = assay: Cytotoxicity against human HepG2 cells assessed as reduction in cell viability after 24 hrs by MTT assay; assay type: functional, cell-based; details: HepG2, 24 h; how it was run: as §1
HT-29 = assay: Cytotoxicity against human HT-29 cells assessed as reduction in cell viability after 24 hrs by MTT assay; assay type: functional, cell-based; details: HT-29, 24 h; how it was run: as §1
[2] = Toxicity in thioglycolate-induced mouse peritoneal macrophages assessed as reduction in cell viability after 24 hrs by MTT assay; assay type: cell-based; details: peritoneal macrophage cell
How it was run: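 Primary peritoneal macrophages from thioglycolate-injected mice exposed to a range of concentrations for 24 h. Viability read by MTT at 37 °C for 4 h, formazan dissolved in DMSO, absorbance at 540 nm. Three independent experiments in duplicate, means ± SD.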

[3] = Toxicity in thioglycolate-induced mouse peritoneal macrophages assessed as induction of apoptosis after 24 hrs by flow cytometry; assay type: cell-based; details: peritoneal macrophage cell
How it was run: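 Peritoneal macrophages collected from thioglycolate-injected mice and treated across a concentration range for 24 h. Stained with PI and analysed by flow cytometry for apoptotic percentage. Means ± SD of three independent experiments done in duplicate.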

RAW264.7 [4] = assay: Induction of apoptosis in mouse RAW264.7 cells at 1 to 25 uM after 24 hrs by flow cytometry; assay type: functional, cell-based
How it was run: (§2)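 RAW 264.7 cells exposed to 1–25 μM for 24 h. Stained with 0.005% (w/v) propidium iodide and analysed at once by flow cytometry. Apoptotic and necrotic fractions taken from a forward scatter versus PI fluorescence dot plot. Means ± SD of three independent experiments in triplicate.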

RAW264.7 [5] = assay: Induction of apoptosis in mouse RAW264.7 cells at 1 uM after 24 hrs by flow cytometry; assay type: functional; how it was run: as §2
RAW264.7 [6] = assay: Induction of apoptosis in mouse RAW264.7 cells assessed as caspase 8 activation at 5 uM after 24 hrs by fluorimetry; assay type: functional, cell-based
How it was run: (§3)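 RAW cells treated with 5 μM for 24 h, with or without 40 μM z-VAD. Caspase activity read fluorimetrically in cytosolic extracts. Substrates: Ac-DEVD-AMC for caspase-3, Ac-IETD-AFC for caspase-8, Ac-LEHD-AFC for caspase-9. Means ± SD of three independent experiments run in triplicate.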

RAW264.7 [7] = assay: Induction of apoptosis in mouse RAW264.7 cells assessed as caspase 9 activation at 5 uM after 24 hrs by fluorimetry; assay type: functional, cell-based; how it was run: as §3
RAW264.7 [8] = assay: Induction of apoptosis in mouse RAW264.7 cells assessed as caspase 3 activation at 5 uM after 24 hrs by fluorimetry; assay type: functional, cell-based; how it was run: as §3
RAW264.7 [9] = assay: Induction of apoptosis in mouse RAW264.7 cells assessed as caspase 8 activation at 5 uM in presence of 40 uM caspase inhibitor z-VAD after 24 hrs by fluorimetric assay; assay type: functional, cell-based; how it was run: as §3
RAW264.7 [10] = assay: Induction of apoptosis in mouse RAW264.7 cells assessed as caspase 9 activation at 5 uM in presence of 40 uM caspase inhibitor z-VAD after 24 hrs by fluorimetric assay; assay type: functional, cell-based; how it was run: as §3
RAW264.7 [11] = assay: Induction of apoptosis in mouse RAW264.7 cells assessed as caspase 3 activation at 5 uM in presence of 40 uM caspase inhibitor z-VAD after 24 hrs by fluorimetric assay; assay type: functional, cell-based; how it was run: as §3
RAW264.7 [12] = assay: Induction of apoptosis in mouse RAW264.7 cells at 5 uM in presence of 40 uM caspase inhibitor z-VAD after 24 hrs by flow cytometry; assay type: functional, cell-based
How it was run: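 RAW 264.7 cells given 5 μM for 24 h, with or without 40 μM z-VAD. Stained with 0.005% (w/v) PI and analysed by flow cytometry. Apoptotic percentage taken from a forward scatter versus PI fluorescence dot plot. Three independent experiments in triplicate, means ± SD.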

RAW264.7 [13] = assay: Increase in p53 protein expression in mouse RAW264.7 cells at 5 uM by Western blot; assay type: functional, cell-based
How it was run: (§4)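 RAW 264.7 cells incubated with 5 μM and sampled at several time points. Cytosolic extracts run on SDS–PAGE (10–15% gels) and blotted to PVDF. Probed for p53, Bax, Bcl-2, Bcl-xl, XIAP, IAP-1 and IAP-2, then HRP secondary and chemiluminescence. β-actin served as loading control. Protein measured by Bio-Rad assay.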

RAW264.7 [14] = assay: Increase in Bax protein expression in mouse RAW264.7 cells at 5 uM by Western blot; assay type: functional, cell-based; how it was run: as §4
RAW264.7 [15] = assay: Decrease in Bcl-2 protein expression in mouse RAW264.7 cells at 5 uM by Western blot; assay type: functional, cell-based; how it was run: as §4
RAW264.7 [16] = assay: Decrease in Bcl-xl protein expression in mouse RAW264.7 cells at 5 uM by Western blot; assay type: functional, cell-based; how it was run: as §4
RAW264.7 [17] = assay: Decrease in IAP protein expression in mouse RAW264.7 cells at 5 uM by Western blot; assay type: functional, cell-based; how it was run: as §4

`C=C1C(=O)[C@@]23CC[C@H]4[C@@](C)(CCC[C@@]4(C)C(=O)OC)[C@@H]2CC[C@@H]1C3` showed an IC50 (RAW264.7 [1]) of 1 µM, an IC50 (HeLa) of 50 µM and an IC50 (HepG2) of 75 µM. The IC50 (HT-29) was 30 µM, the Activity [2] was “Non-toxic” and the Activity [3] was “Non-toxic”. The Activity (RAW264.7 [4]) was “Active”, the Activity (RAW264.7 [5]) was 50% and the Activity (RAW264.7 [6]) was “Active”. The Activity (RAW264.7 [7]) was “Active”, the Activity (RAW264.7 [8]) was “Active” and the Activity (RAW264.7 [9]) was “inactive”. For the same compound, the Activity (RAW264.7 [10]) was “inactive”, the Activity (RAW264.7 [11]) was “inactive” and the Activity (RAW264.7 [12]) was “inactive”. The Activity (RAW264.7 [13]) was “Active”, the Activity (RAW264.7 [14]) was “Active” and the Activity (RAW264.7 [15]) was “Active”. For the same compound, the Activity (RAW264.7 [16]) was “Active” and the Activity (RAW264.7 [17]) was “Active”.

— ChEMBL document CHEMBL1156919, “Synthesis and induction of apoptosis signaling pathway of ent-kaurane derivatives” (Bioorg Med Chem, 2010)
